Measurements from ChEMBL document CHEMBL1121696, “Antimicrobial 3-methyleneflavanones” (1981).
Values after ≈ are worked out from the molar mass of the structure shown. Values belong to the compound of their own block, whether it stands above or below them.

Legend:
Trichophyton benhamiae [1] = assay: Compound was tested for the antimicrobial activity against Trichophyton mentagrophytes (ATCC 4807); Range is 12.5-25; type: functional, Arthroderma benhamiae
Procedure, shortened: (§1)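 Spores came from Eugon agar slants grown 1 week at 32 °C, suspended at 10⁶/mL in Eugon broth or saline, and applied by Steers replicator. The lowest inhibitory concentration was read after 48-72 h at 32 °C.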

Aspergillus niger = assay: Antimicrobial activity against Aspergillus niger (ATCC 16404); type: functional; procedure, shortened: as §1
Candida albicans [2] = assay: Compound was tested for the antimicrobial activity against Candida albicans (ATCC 10231, NRRL Y-477); Range is 50 to >100; type: functional
Procedure, shortened: (§2)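 Agar dilution MIC. Stocks and twofold serial dilutions in DMF or 50% aqueous DMF were mixed 1:100 into molten Eugon agar, giving final 100, 50, 25, 12.5, 6.2, 3.1 mcg/mL (further dilutions sometimes) and ≤1% DMF. Inocula came from 24 h Eugon agar slants at 32 °C, suspended at 10⁶ cells/mL and applied with a Steers replicator. MIC (lowest concentration inhibiting growth) was read after 24 h at 32 °C.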

Enterococcus faecalis [3] = assay: Antimicrobial activity against Streptococcus faecalis (ATCC 10541); type: functional; procedure, shortened: as §2
Staphylococcus aureus [4] = assay: Antimicrobial activity against Staphylococcus aureus (ATCC 6538, NRRL B2747); Range is <3.1-6.2; type: functional; procedure, shortened: as §2
Candida albicans [5] = assay: Compound was tested for the antimicrobial activity against Candida albicans (ATCC 10231, NRRL Y-477); Range is 25 to >100; type: functional; procedure, shortened: as §2
Trichophyton benhamiae [6] = assay: Compound was tested for the antimicrobial activity against Trichophyton mentagrophytes (ATCC 4807); Range is 6.2-25; type: functional, Arthroderma benhamiae; procedure, shortened: as §1
Trichophyton benhamiae [7] = assay: Antimicrobial activity against Trichophyton mentagrophytes (ATCC 4807); type: functional, Arthroderma benhamiae; procedure, shortened: as §1
Trichophyton benhamiae [8] = assay: Compound was tested for the antimicrobial activity against Trichophyton mentagrophytes (ATCC 4807); Range is <3.1-6.2; type: functional, Arthroderma benhamiae; procedure, shortened: as §1
Candida albicans [9] = assay: Compound was tested for the antimicrobial activity against Candida albicans (ATCC 10231, NRRL Y-477); Range is 12.5-100; type: functional; procedure, shortened: as §2
Trichophyton benhamiae [10] = assay: Compound was tested for the antimicrobial activity against Trichophyton mentagrophytes (ATCC 4807); Range is <3.1-12.5; type: functional, Arthroderma benhamiae; procedure, shortened: as §1
Staphylococcus aureus [11] = assay: Compound was tested for the antimicrobial activity against Staphylococcus aureus (ATCC 6538, NRRL B2747); Range is 6.2-12.5; type: functional; procedure, shortened: as §2
Enterococcus faecalis [12] = assay: Compound was tested for the antimicrobial activity against Streptococcus faecalis (ATCC 10541); Range is 25-50; type: functional; procedure, shortened: as §2
Candida albicans [13] = assay: Compound was tested for the antimicrobial activity against Candida albicans (ATCC 10231, NRRL Y-477); Range is 50-100; type: functional; procedure, shortened: as §2
Trichophyton benhamiae [14] = assay: Compound was tested for the antimicrobial activity against Trichophyton mentagrophytes (ATCC 4807); Range is 25-50; type: functional, Arthroderma benhamiae; procedure, shortened: as §1
Staphylococcus aureus [15] = assay: Antimicrobial activity against Staphylococcus aureus (ATCC 6538, NRRL B2747); type: functional; procedure, shortened: as §2
Candida albicans [16] = assay: Compound was tested for the antimicrobial activity against Candida albicans (ATCC 10231, NRRL Y-477); Range is 100 to >100; type: functional; procedure, shortened: as §2
Trichophyton benhamiae [17] = assay: Compound was tested for the antimicrobial activity against Trichophyton mentagrophytes (ATCC 4807); Range is 6.2-12.5; type: functional, Arthroderma benhamiae; procedure, shortened: as §1
Candida albicans [18] = assay: Antimicrobial activity against Candida albicans (ATCC 10231, NRRL Y-477); type: functional; procedure, shortened: as §2
Candida albicans [19] = assay: Compound was tested for the antimicrobial activity against Candida albicans (ATCC 10231, NRRL Y-477); Range is 25-50; type: functional; procedure, shortened: as §2

Structure (SMILES): CN(C)CC1C(=O)c2ccccc2OC1c1ccccc1 (stereo not drawn)
- MIC (Candida albicans [9]): 12.5 µg/mL (≈ 44.4 µM)
- MIC (Trichophyton benhamiae [10]): < 3.1 µg/mL
- MIC (Staphylococcus aureus [11]): 6.2 µg/mL (≈ 22 µM)

Structure (SMILES): C=C1C(=O)c2ccccc2OC1(C)C
- MIC (Candida albicans [13]): 50 µg/mL (≈ 266 µM)
- MIC (Enterococcus faecalis [3]): > 100 µg/mL
- MIC (Trichophyton benhamiae [14]): 25 µg/mL (≈ 133 µM)
- MIC (Aspergillus niger): > 100 µg/mL
- MIC (Staphylococcus aureus [15]): > 100 µg/mL

Structure (SMILES): C=C1C(=O)c2ccccc2OC1(c1ccccc1)c1ccncc1 (stereo not drawn)
- MIC (Candida albicans [16]): > 100 µg/mL
- MIC (Trichophyton benhamiae [1]): 12.5 µg/mL (≈ 39.9 µM)

Structure (SMILES): C=C1C(=O)c2ccccc2OC1(c1ccccc1)c1cccs1 (stereo not drawn)
- MIC (Trichophyton benhamiae [6]): 6.2 µg/mL (≈ 19.5 µM)

Structure (SMILES): C=C1C(=O)c2ccc(OC)cc2OC1c1ccc(Cl)cc1 (stereo not drawn)
- MIC (Staphylococcus aureus [4]): < 3.1 µg/mL
- MIC (Trichophyton benhamiae [17]): 6.2 µg/mL (≈ 20.6 µM)
- MIC (Candida albicans [5]): > 25 µg/mL

Structure (SMILES): CN(C)CC1(C)C(=O)c2ccccc2OC1c1ccccc1 (stereo not drawn)
- MIC (Trichophyton benhamiae [7]): > 50 µg/mL
- MIC (Enterococcus faecalis [3]): > 50 µg/mL
- MIC (Aspergillus niger): > 50 µg/mL
- MIC (Candida albicans [18]): > 50 µg/mL
- MIC (Staphylococcus aureus [15]): > 50 µg/mL

Structure (SMILES): C=C1COc2ccccc2C1=O
- MIC (Candida albicans [19]): 25 µg/mL (≈ 156 µM)
- MIC (Enterococcus faecalis [3]): 100 µg/mL (≈ 624 µM)
- MIC (Trichophyton benhamiae [17]): 6.2 µg/mL (≈ 38.7 µM)
- MIC (Aspergillus niger): 100 µg/mL (≈ 624 µM)
- MIC (Staphylococcus aureus [15]): 50 µg/mL (≈ 312 µM)

The next lines start with the values.

- MIC (Trichophyton benhamiae [1]): 12.5 µg/mL (≈ 44.7 µM)
- MIC (Aspergillus niger): 100 µg/mL (≈ 358 µM)
Structure (SMILES): C=C1C(=O)c2ccccc2OC1c1ccc(N(C)C)cc1 (stereo not drawn)

- MIC (Trichophyton benhamiae [1]): 12.5 µg/mL (≈ 46.9 µM)
- MIC (Candida albicans [2]): > 50 µg/mL
Structure (SMILES): C=C1C(=O)c2ccccc2OC1c1ccc(OC)cc1 (stereo not drawn)

- MIC (Enterococcus faecalis [3]): 50 µg/mL (≈ 175 µM)
- MIC (Staphylococcus aureus [4]): < 3.1 µg/mL
- MIC (Candida albicans [5]): > 25 µg/mL
- MIC (Trichophyton benhamiae [6]): 6.2 µg/mL (≈ 21.7 µM)
- MIC (Aspergillus niger): > 100 µg/mL
Structure (SMILES): C=C1C(=O)c2ccccc2OC1c1ccc2ccccc2c1 (stereo not drawn)

- MIC (Trichophyton benhamiae [7]): 6.2 µg/mL (≈ 24.8 µM)
Structure (SMILES): C=C1C(=O)c2cc(C)ccc2OC1c1ccccc1 (stereo not drawn)

- MIC (Trichophyton benhamiae [8]): < 3.1 µg/mL
Structure (SMILES): C=C1C(=O)c2ccccc2OC1c1ccc(C)cc1 (stereo not drawn)

- MIC (Trichophyton benhamiae [6]): 6.2 µg/mL (≈ 20.3 µM)
- MIC (Enterococcus faecalis [12]): 25 µg/mL (≈ 81.9 µM)
Structure (SMILES): C=C1C(=O)c2ccccc2OC1c1ccc(Cl)cc1Cl (stereo not drawn)

- MIC (Trichophyton benhamiae [6]): 6.2 µg/mL (≈ 23.7 µM)
Structure (SMILES): C=C1C(=O)c2ccccc2OC1c1ccc(C#N)cc1 (stereo not drawn)
